FXN GAA850 act – activators of GAA850 frataxin (FXN) promoter; HEK293 lucGAA850 FXN promoter luciferase reporter, 24 h; percent of 10 µM SAHA response; activation, % at 6 µM; 360,000 tested, 0.56% active; AID 540364;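 active = activation above the average of all compounds screened plus 3 SD, cutoff fixed separately per campaign, cut at about 7.5% in these data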;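 also: 0% = DMSO wells and 100% = 10 µM SAHA wells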
SR-BI DiI inh – blocks mouse SR-BI lipid uptake from DiI-HDL; Q61009; inhibition, % at 12.5 µM; 320,000 tested, 0.96% active; ldlA[mSR-BI] CHO cells, DiI-HDL uptake fluorescence, 3 h; AID 488896;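 active = mean replicate inhibition of at least 70% and a set share of replicates each scoring 70 or more; inconclusive = meets just one of the two criteria; inactive = fails both criteria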;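 also: 0% = median of neutral control wells and 100% = median of positive control wells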
Target sequence (Q61009 whole entry, looked up): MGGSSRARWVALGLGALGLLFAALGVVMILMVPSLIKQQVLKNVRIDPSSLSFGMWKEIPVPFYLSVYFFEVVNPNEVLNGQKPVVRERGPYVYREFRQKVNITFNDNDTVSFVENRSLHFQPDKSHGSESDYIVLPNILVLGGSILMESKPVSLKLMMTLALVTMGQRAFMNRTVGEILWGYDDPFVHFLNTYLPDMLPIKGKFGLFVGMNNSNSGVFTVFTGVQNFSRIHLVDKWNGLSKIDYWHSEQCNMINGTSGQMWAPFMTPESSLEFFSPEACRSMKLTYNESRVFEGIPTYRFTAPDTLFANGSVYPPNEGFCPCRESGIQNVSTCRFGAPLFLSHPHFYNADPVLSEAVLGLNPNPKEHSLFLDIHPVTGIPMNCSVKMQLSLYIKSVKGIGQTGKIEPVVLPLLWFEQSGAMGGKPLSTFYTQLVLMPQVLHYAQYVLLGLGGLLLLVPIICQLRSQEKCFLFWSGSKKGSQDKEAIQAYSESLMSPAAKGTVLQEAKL
AHR act – activates the human aryl hydrocarbon receptor | 320,000 tested, 2.5% active | AHR-responsive luciferase reporter cells, luminescence | AID 2796 | activation, % at 5 µM | P35869; in the data active = activation above about 47%;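 also: 0% = vehicle wells and 100% = reference agonist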
JMJD2C inh – human JMJD2C demethylase inhibition; Q9H3R0; GST-JMJD2C(1-420) H3K9me3 demethylation, DELFIA europium; inhibition, % at 2.35 µM; 330,000 tested, 0.069% active;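 active = more than half of a compound's replicate wells show inhibition beyond 50%, single wells judged on their own value; inconclusive = some, but no more than half, of replicates pass 50% inhibition; inactive = no replicate passes 50% inhibition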;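 also: signal counts dimethyl H3K9 product captured on neutravidin plate; 0% = median of DMSO wells and 100% = 0.3 times that DMSO median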
SR-BI DiI-HDL act – activators of SR-BI mediated HDL lipid uptake; 320,000 tested, 0.096% active; CHO ldlA[mSR-BI] cells, DiI-HDL uptake fluorescence, 3 h; 100 = double the neutral-control signal; activation, % at 12.5 µM; AID 504775;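 active = mean replicate activation of at least 60% and every replicate at or above 60%; inconclusive = mean or all-replicate condition met, but not both; inactive = mean below 60% and not all replicates reaching 60%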;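 also: 0% = median plate neutral-control signal and 100% = twice that signal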
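Assay system: CHO ldlA[mSR-BI] cells, LDL receptor-null, SR-BI overexpressing; medium: Ham's F12 with 0.5% BSA, HEPES 25 mM, pH 7.4; also added: DiI-HDL 10 µg/mL; timing: 3 h uptake period with compound, 37 °C; signal: DiI fluorescence, bottom read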
Numbers without * were called inactive; i = inactive; ? = inconclusive; nt = not tested or not shown. The list is not random: actives were taken first. Their share in the collection is about 3.7%.

SMILES	FXN GAA850 act	SR-BI DiI inh	AHR act	JMJD2C inh	SR-BI DiI-HDL act
Cc1ccc(S(=O)(=O)N2CCCCC2)cc1C(=O)N1CCCCCC1	1.0	7.8	-0.6	0.2	-7.8
S=C(N=Nc1ccccc1)NNc1ccccc1	5.8	34.2	53.1*	-22.3	-34.2
O=C(CNC(=O)c1cccs1)c1ccc([N+](=O)[O-])cc1	6.7	-10.9	77.8*	-5.7	10.9
COc1ccc(C(=O)NCC(=O)N/N=C/C=C/c2ccccc2)cc1OC	2.9	83.0*	4.2	-3.4	-83.0
CCOc1ccc(C(=O)NCC(=O)NNC(=O)CN(C)S(=O)(=O)c2ccc(Cl)cc2)cc1	0.1	21.6	-2.6	45.6	-21.6
O=C(CSc1nnc(Nc2ccccc2)s1)Nc1cccc(S(=O)(=O)N2CCCCC2)c1	-4.1	29.0	0.4	-25.2	-29.0
COCCCNC(=O)C1CCC(=O)N(c2ccc3c(c2)OCO3)C1c1ccc(OC)cc1 (stereo not drawn)	-1.2	nt	0.9	6.6	nt
N#Cc1cc2c(nc1SCC(=O)Nc1nccs1)CCCCC2	0.4	8.7	-8.8	4.4	-8.7
Cc1ccc(C(=O)N/N=c2\sc3ccccc3n2C)cc1	5.1	-17.1	94.9*	-1.4	17.1
O=C(NCc1cccnc1)c1c(O)c2cccc3c2n(c1=O)CCC3	2.6	25.3	77.3*	1.9	-25.3
COC(=O)c1ccccc1CSc1nsc(/C=C/N(C)C)c1C#N	0.2	101.2*	-0.6	-11.6	-101.2
COC(=O)c1cc2c(n1S(=O)(=O)c1ccc(C)cc1)C(=O)C(=O)c1[nH]cc(C(=O)OCc3ccccc3)c1-2	-10.2	88.2*	nt	nt	-88.2
CCCOP(=O)(OCCC)C(Nc1ccc(C(C)C)cc1)c1ccc([N+](=O)[O-])cc1 (stereo not drawn)	-1.6	9.3	59.9*	-9.5	-9.3
CCC(CC)C(=O)Nc1cc(C)c2c(=O)oc3ccccc3c2n1	0.3	31.9	50.1*	-13.5	-31.9
CC(OC(=O)c1nsc(Cl)c1Cl)C(=O)NCCc1ccccc1 (stereo not drawn)	1.8	-14.6	-0.3	5.8	14.6
CC1(C(=O)Nc2ccc3c(c2)OCO3)CCN1C(=O)CCc1ccc(Cl)cc1Cl (stereo not drawn)	2.2	nt	nt	nt	nt
CCCn1c(=O)c(C(=O)NCCc2ccc(Cl)cc2)c(O)c2ccccc21	0.9	20.3	nt	0.1	-20.3
Cc1ccc(-c2cc(-c3ccc(C)cc3O)[nH]n2)cc1	2.1	100.4*	68.1*	-8.1	-100.4
CCOc1cc(C(=O)N2CCC(CC3CC(c4cccc(Br)c4)=NO3)(C(=O)NCC3CCCCC3)CC2)cc(OCC)c1OCC (stereo not drawn)	0.4	73.6*	4.3	-0.5	-73.6
COc1ccc(C2=NCCn3nc4ccccc4c32)cc1	2.1	14.5	54.2*	6.0	-14.5
COc1ccc(OC)c(Nc2cc(C)c3ccccc3n2)c1	0.1	40.1	48.8*	-3.3	-40.1
CC1CCCCN1C(=O)COC(=O)c1cc([N+](=O)[O-])ccc1N1CCOCC1 (stereo not drawn)	0.2	11.2	1.8	1.6	-11.2
Nc1cccc(CP(=O)(c2ccccc2)c2ccccc2)c1	2.0	-34.4	-1.9	0.0	34.4
CCn1c(=O)c(C(=O)NNC(=O)c2ccccc2F)c(O)c2ccccc21	0.2	-4.3	7.3	7.4	4.3
COC(=O)C1=CN(c2ccc(F)cc2)C=C(C(=O)OC)C1c1ccc([N+](=O)[O-])cc1	3.1	61.2	nt	-3.1	-61.2
SMILES	FXN GAA850 act	SR-BI DiI inh	AHR act	JMJD2C inh	SR-BI DiI-HDL act
Cc1ccc(C(=O)Nc2cccc(C(F)(F)F)c2)cc1NC(=O)c1c[nH]c2cc(C(F)(F)F)ccc2c1=O	1.7	-28.3	58.2*	14.2	28.3
COc1ccc(S(=O)(=O)N2CCN(C(=S)NC3CCCCC3)CC2)cc1	2.3	-0.7	0.5	-2.7	0.7
O=C(CCl)N1CCCC1c1ccc2c(c1)OCCO2 (stereo not drawn)	-12.0	2.9	0.0	3.6	-2.9
c1ccc(-c2nc(N3CCOCC3)cc(N3CCOCC3)n2)cc1	-2.6	38.8	2.4	-4.5	-38.8
COc1cccc(CNC(=O)COC(=O)c2cccc(S(=O)(=O)N3CCCC3)c2)c1	-0.8	-13.9	nt	nt	13.9
Cc1onc(-c2ccccc2)c1C(=O)NC(=S)NNC(=O)c1ccc(O)cc1O	-5.5	85.1*	5.0	17.0	-85.1
O=C(N/N=C/c1cn(-c2ccccc2)nc1-c1cccnc1)c1ccc(F)cc1	0.0	59.1	28.3	2.9	-59.1
CCCS(=O)(=O)c1c(S(=O)(=O)CCC)c2ccc(C(N)=O)cn2c1C(=O)c1ccc(OC)cc1	-0.7	14.1	-1.8	18.7	-14.1
Cc1cccc2sc(NC(=O)C3CC3)nc12	1.4	5.2	nt	4.3	-5.2
Cc1cc(=O)oc2c(C)c(OCC(=O)N3CCN(C(=O)C4COc5ccccc5O4)CC3)ccc12 (stereo not drawn)	-1.1	84.9*	1.8	?	-84.9
C/C(=N\Nc1nc2ccccc2[nH]1)c1ccc(Cl)s1	2.6	30.0	72.9*	-4.3	-30.0
Nc1ccc(C(=O)n2c3ccccc3c3ccccc32)cc1	-6.6	90.8*	-1.6	-71.9	-90.8
CCC(=O)N1CCN(c2nc(CC)nc3sc4c(c23)CCCC4)CC1	2.3	26.4	-3.6	i	-26.4
CCC(=O)Nc1c(C(=O)Nc2cccc(OC)c2)oc2ccccc12	6.8	27.8	63.1*	0.7	-27.7
COc1ccccc1/C=C/C(=O)NCC(=O)N/N=C/c1cc(Br)ccc1OC	-2.1	98.5*	44.7	-2.8	-98.5
O=C(Nc1nc(-c2ccc3c(c2)OCCO3)cs1)c1ccco1	2.4	20.6	12.2	-4.8	-20.6
O=C(COc1ccc2c(c1)OCO2)Nc1nccs1	2.1	0.9	59.4*	-15.7	-0.9
Cc1ccc(C(C)C)c(OCc2ccc(C(=O)N/N=C/c3ccc(O)cc3O)cc2)c1	-9.4	129.4*	-3.2	10.3	-129.4
Cc1ccc(N=Nc2[nH]c3ccccc3c2O)cc1	2.3	-2.2	77.1*	-1.9	2.2
Cc1ccc(NC(=O)c2cccc(-n3cnnn3)c2)cc1Cl	-0.7	19.8	56.2*	-5.6	-19.8
O=C(NCc1ccco1)/C(=C\c1ccco1)NC(=O)c1ccco1	0.7	-3.5	2.1	-0.2	3.5
O=C(Nc1ccc2c(c1)CN(Cc1ccc(CO)o1)CC2)c1ccc(C(F)(F)F)cc1	6.2	54.4	54.8*	5.3	-54.4
O=C1COc2ccc(C(=O)COC(=O)CNS(=O)(=O)c3cccc(F)c3)cc2N1	0.6	-5.1	0.6	1.9	5.1
COc1ccc(S(=O)(=O)N(C)C[C@H]2Oc3ccc(NC(=O)Nc4ccc5c(c4)OCO5)cc3C(=O)N([C@H](C)CO)C[C@@H]2C)cc1	-2.5	30.8	1.7	-2.5	-30.8
CC(=O)N(CCc1ccccc1C)Cc1cc2cc3c(cc2[nH]c1=O)OCO3	-2.6	-12.9	60.5*	-3.7	12.9
SMILES	FXN GAA850 act	SR-BI DiI inh	AHR act	JMJD2C inh	SR-BI DiI-HDL act
O=C(CSc1nc2[nH]ncc2c(=O)[nH]1)NCCc1ccccc1	0.7	-20.6	78.4*	-1.3	20.6
Cc1ccc([N+](=O)[O-])cc1S(=O)(=O)Nc1ccc(N2CCOCC2)cc1	2.8	-14.2	3.5	-12.5	14.2
O=C(Nc1ccccc1)Nc1cc([N+](=O)[O-])ccc1F	0.3	-14.2	1.3	11.8	14.2
COc1ccc(Nc2ncnc3sccc23)cc1OC	0.7	13.6	64.3*	7.3	-13.6
COc1ccc2c(c1)-c1c(ssc1=S)C(C)(C)N2C(=O)CSC1=NCCS1	-5.2	24.3	21.9	7.2	-24.3
Oc1ccc2ccccc2c1C=NCc1cn2ccsc2n1	-1.3	1.9	66.3*	-15.2	-1.9

Bioassay records from PubChem BioAssay.
